Data reported in PMC5167571 (Molecular pharmaceutics, 2015).
Starred links: 1 amine or outer side, 2 acyl side, 3 side chain; linkers in the order of their positions; H or OH if unused. Non-standard residues stand in square brackets, D forms with d. Residues, ends and D or L forms follow the SMILES beside them. *: point of attachment. DOTA = O=C(O)CN1CCN(CC(=O)O)CCN(CC(=O)*)CCN(CC(=O)O)CC1; Acryloyl(3-(3-pyridyl),E) = O=C(/C=C/c1cccnc1)*; X1 = O=C(Cc1ccc(N[*:1])cc1)[*:2]; Aad = N[C@@H](CCCC(=O)O)C(=O)O; NH(2-Me-phenyl) = Cc1ccccc1N*; PEG4 = NCCOCCOCCOCCOCCC(=O)O; Ac6c = NC1(C(=O)O)CCCCC1; CO = O=C([*:1])[*:2]

How the values were obtained:
VLA-4 (integrin α4β1) = VLA-4 (integrin α4β1) (Mus musculus, UniProt P09055+Q00651); test: Competitive binding assay with ^64Cu-NODAGA-PEG4-LLP2A in B16F10 melanoma cells; conditions: VLA-4, B16F10 cells; Ki of Ga conjugate vs Kd of Lu conjugate
Sequence of VLA-4 (integrin α4β1) (Q00651 41-1039): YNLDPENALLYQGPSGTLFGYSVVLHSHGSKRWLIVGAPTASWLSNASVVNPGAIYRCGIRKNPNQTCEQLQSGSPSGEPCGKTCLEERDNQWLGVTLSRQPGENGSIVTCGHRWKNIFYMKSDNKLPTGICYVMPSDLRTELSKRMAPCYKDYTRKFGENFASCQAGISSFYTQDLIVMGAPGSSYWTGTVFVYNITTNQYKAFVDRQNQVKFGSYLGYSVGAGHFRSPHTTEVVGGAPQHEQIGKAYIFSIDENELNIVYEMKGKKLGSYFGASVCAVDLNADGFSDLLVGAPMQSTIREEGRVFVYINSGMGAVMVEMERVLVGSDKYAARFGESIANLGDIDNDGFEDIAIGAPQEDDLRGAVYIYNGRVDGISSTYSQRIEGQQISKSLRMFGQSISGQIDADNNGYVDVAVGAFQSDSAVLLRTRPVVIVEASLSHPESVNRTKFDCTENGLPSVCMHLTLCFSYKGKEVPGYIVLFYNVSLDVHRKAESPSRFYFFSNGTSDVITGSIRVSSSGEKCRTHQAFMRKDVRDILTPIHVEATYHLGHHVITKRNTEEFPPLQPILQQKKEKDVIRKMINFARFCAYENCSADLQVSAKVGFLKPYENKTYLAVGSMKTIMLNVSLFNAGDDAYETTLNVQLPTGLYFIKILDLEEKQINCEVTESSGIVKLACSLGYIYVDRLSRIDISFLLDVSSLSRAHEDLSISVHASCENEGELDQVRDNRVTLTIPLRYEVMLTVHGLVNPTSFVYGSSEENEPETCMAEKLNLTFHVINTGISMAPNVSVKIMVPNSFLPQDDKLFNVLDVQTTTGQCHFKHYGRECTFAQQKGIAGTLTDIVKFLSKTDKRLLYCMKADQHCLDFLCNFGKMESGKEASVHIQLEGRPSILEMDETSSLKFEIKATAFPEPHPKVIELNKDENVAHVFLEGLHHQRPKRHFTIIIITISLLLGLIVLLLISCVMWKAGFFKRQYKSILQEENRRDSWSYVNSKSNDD
Sequence of VLA-4 (integrin α4β1) (P09055 21-798): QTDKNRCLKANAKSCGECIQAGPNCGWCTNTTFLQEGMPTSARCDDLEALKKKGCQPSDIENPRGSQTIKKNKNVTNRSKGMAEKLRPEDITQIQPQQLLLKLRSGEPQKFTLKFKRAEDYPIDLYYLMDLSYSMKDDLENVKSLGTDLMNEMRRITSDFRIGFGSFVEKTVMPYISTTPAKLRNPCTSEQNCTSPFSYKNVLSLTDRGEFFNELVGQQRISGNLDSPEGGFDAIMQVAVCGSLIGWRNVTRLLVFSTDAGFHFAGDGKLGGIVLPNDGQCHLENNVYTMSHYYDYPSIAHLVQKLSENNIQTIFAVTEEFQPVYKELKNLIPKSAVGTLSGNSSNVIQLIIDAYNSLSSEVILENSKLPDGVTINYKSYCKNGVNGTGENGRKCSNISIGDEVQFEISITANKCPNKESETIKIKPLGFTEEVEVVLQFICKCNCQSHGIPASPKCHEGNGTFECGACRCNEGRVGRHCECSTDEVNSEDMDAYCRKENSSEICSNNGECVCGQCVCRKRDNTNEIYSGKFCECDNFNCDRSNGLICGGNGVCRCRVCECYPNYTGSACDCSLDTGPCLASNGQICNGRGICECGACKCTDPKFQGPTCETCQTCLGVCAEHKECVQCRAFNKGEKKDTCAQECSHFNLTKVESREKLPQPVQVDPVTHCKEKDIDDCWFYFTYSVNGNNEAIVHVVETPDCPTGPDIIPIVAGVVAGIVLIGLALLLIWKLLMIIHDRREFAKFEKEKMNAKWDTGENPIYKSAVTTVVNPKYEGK
Summary of the method: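 Both assays used B16F10 cells (10⁵/well, seeded 24 h earlier) in HBSS/0.1% BSA/1 mM Mn²⁺ on ice. […] Kd: ¹⁷⁷Lu conjugate (0.2–40 nM), 2 h, n = 3, with nonspecific binding from a 15 μg LLP2A-PEG₄ block. Cell-bound counts were normalized to BCA protein and fitted for Kd and Ki.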

[1] = test system: B16F10 tumor-bearing C57BL/6 mice; test: Biodistribution of ^68Ga-DOTA-PEG4-LLP2A; type: in vivo, mouse; conditions: 360-fold excess of LLP2A-PEG4 (100 μg), 1 h
Summary of the method: (§1)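 Mice bearing s.c. right-shoulder B16F10 tumors (10⁶ cells in PBS) received the ⁶⁸Ga tracer i.v. (5.55 MBq, 277 ng), n = 4 per group. They were sacrificed at 1 h. A blocking group received tracer premixed with 100 μg LLP2A-PEG₄. Tissues and tumor were weighed and γ-counted, and decay-corrected %ID/g was calculated against a standard. Data are mean ± SD.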

[2] = Biodistribution of ^68Ga-DOTA-PEG4-LLP2A; type: in vivo, mouse; conditions: C57BL/6, mouse, iv, 5.55 MBq, total radioactivity
Summary of the method: as §1

B16F10 cells = test: Internalization assay; type: cell-based, mouse; conditions: 37 °C; for Internalized agent: 12 ng/well, n = 3
[3] = test system: B16F10 tumor-bearing C57BL/6 mice; test: Biodistribution of ^177Lu-DOTA-PEG4-LLP2A; type: in vivo, mouse; conditions: 4 h postinjection, i.v.
Summary of the method: (§2)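 B16F10 cells (10⁶ in PBS) were implanted s.c. in the right shoulder of 6–8-week-old C57BL/6 mice. ¹⁷⁷Lu conjugate (3.6 MBq, 90 ng) was given i.v., n = 5 per group. Animals were killed at 4, 24, 48, 72 and 96 h. Blood, organs, muscle, bone and tumor were weighed and γ-counted. Values are decay-corrected %ID/g against an injected-dose standard, shown as tumor/blood and tumor/muscle ratios, mean ± SD.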

[4] = Biodistribution of ^177Lu-DOTA-PEG4-LLP2A; type: in vivo, mouse; conditions: C57BL/6, mouse, iv, 3.6 MBq, total radioactivity
Summary of the method: as §2

Cc1ccccc1NC(=O)Nc1ccc(CC(=O)N[C@@H](CCCCNC(=O)/C=C/c2cccnc2)C(=O)N[C@@H](CCCC(=O)O)C(=O)NC2(C(=O)NCCOCCOCCOCCOCCC(=O)N[C@@H](CCCCNC(=O)CN3CCN(CC(=O)O)CCN(CC(=O)O)CCN(CC(=O)O)CC3)C(N)=O)CCCCC2)cc1 [^68Ga-DOTA-PEG4-LLP2A, metal not drawn] ({NH(2-Me-phenyl)-CO}-[X1]K(Acryloyl(3-(3-pyridyl),E))[Aad][Ac6c][PEG4]K(DOTA)-NH2; N-terminus and C-terminus assumed)
fold higher affinity than the ^177Lu-labeled conjugate (VLA-4 (integrin α4β1)): 3 fold
uptake in blocking study [1]: reduction of uptake
tissue uptake at 1 h ([2]; bone marrow): 3.2 ± 0.7 %ID/g
tissue uptake at 1 h ([2]; kidneys): 3.7 ± 0.9 %ID/g
tissue uptake at 1 h ([2]; liver): 1.9 ± 0.4 %ID/g
tissue uptake at 1 h ([2]; spleen): 5.4 ± 1.7 %ID/g
tissue uptake at 1 h ([2]; thymus): 4.6 ± 0.5 %ID/g
tissue uptake at 1 h ([2]; tumor): 9.1 ± 0.9 %ID/g
tissue to tissue ratio at 1 h ([2]; tumor/blood): 5.8 ± 1.5
tissue to tissue ratio at 1 h ([2]; tumor/muscle): 9.7 ± 1.5

Cc1ccccc1NC(=O)Nc1ccc(CC(=O)N[C@@H](CCCCNC(=O)/C=C/c2cccnc2)C(=O)N[C@@H](CCCC(=O)O)C(=O)NC2(C(=O)NCCOCCOCCOCCOCCC(=O)N[C@@H](CCCCNC(=O)CN3CCN(CC(=O)O)CCN(CC(=O)O)CCN(CC(=O)O)CC3)C(N)=O)CCCCC2)cc1 [^177Lu-DOTA-PEG4-LLP2A, metal not drawn] ({NH(2-Me-phenyl)-CO}-[X1]K(Acryloyl(3-(3-pyridyl),E))[Aad][Ac6c][PEG4]K(DOTA)-NH2; N-terminus and C-terminus assumed)
Internalized agent (B16F10 cells; 30 min (maximum uptake)): 341 ± 110 fmol/mg
Internalized agent (B16F10 cells; 2 h): 343 ± 53 fmol/mg
Internalized agent (B16F10 cells; 4 h): 303 ± 41 fmol/mg
time to internalization post addition (B16F10 cells; internalized rapidly): < 15 min
tumor uptake ([3]; 3.6 MBq, 90 ng, n = 5, mean ± SD): 31.3 ± 7.8 % ID/g
uptake in the muscle, heart, and blood ([3]; n = 5): minimal uptake
tissue uptake at 4 h ([4]; bone (likely bone marrow)): 10.1 ± 3.5 %ID/g
tissue uptake at 24 h ([4]; bone): 4.1 ± 0.4 %ID/g
tissue uptake at 48 h ([4]; bone): 2.7 ± 0.6 %ID/g
tissue uptake at 72 h ([4]; bone): 2.2 ± 0.5 %ID/g
tissue uptake at 96 h ([4]; bone): 1.6 ± 0.6 %ID/g
tissue uptake at 24 h ([4]; kidney): 2.4 ± 0.3 %ID/g
tissue uptake at 4 h ([4]; kidneys): 6.5 ± 1.5 %ID/g
tissue uptake at 4 h ([4]; liver): 2.8 ± 0.4 %ID/g
tissue uptake at 24 h ([4]; liver): 1 ± 0.1 %ID/g
tissue uptake at 4 h ([4]; lungs): 5.9 ± 0.8 %ID/g
tissue uptake at 4 h ([4]; spleen): 27.1 ± 3.1 %ID/g
tissue uptake at 24 h ([4]; spleen): 10.1 ± 4.1 %ID/g
tissue uptake at 48 h ([4]; spleen): 7.4 ± 1.4 %ID/g
tissue uptake at 72 h ([4]; spleen): 4.7 ± 1.5 %ID/g
tissue uptake at 96 h ([4]; spleen): 3.7 ± 1.1 %ID/g
tissue uptake at 4 h ([4]; thymus): 9.7 ± 1.7 %ID/g
tissue uptake at 24 h ([4]; thymus): 5.6 ± 0.9 %ID/g
tissue uptake at 48 h ([4]; thymus): 4.1 ± 0.2 %ID/g
tissue uptake at 72 h ([4]; thymus): 2.7 ± 0.5 %ID/g
tissue uptake at 96 h ([4]; thymus): 1.7 ± 0.2 %ID/g
tissue uptake at 4 h ([4]; tumor): 31.5 ± 7.8 %ID/g
tissue uptake at 24 h ([4]; tumor): 5.4 ± 1.5 %ID/g
tissue uptake at 48 h ([4]; tumor): 1.7 ± 0.4 %ID/g
tissue uptake at 72 h ([4]; tumor): 0.9 ± 0.4 %ID/g
tissue uptake at 96 h ([4]; tumor): 0.4 ± 0.07 %ID/g
tissue to tissue ratio at 4 h ([4]; tumor/blood): 36 ± 10
tissue to tissue ratio at 24 h ([4]; tumor/blood): 186 ± 26
tissue to tissue ratio at 48 h ([4]; tumor/blood): 61 ± 13
tissue to tissue ratio at 72 h ([4]; tumor/blood): 35 ± 37
tissue to tissue ratio at 96 h ([4]; tumor/blood): 25 ± 16
tissue to tissue ratio at 4 h ([4]; tumor/muscle): 21 ± 7
tissue to tissue ratio at 24 h ([4]; tumor/muscle): 18 ± 3
tissue to tissue ratio at 48 h ([4]; tumor/muscle): 9 ± 1
tissue to tissue ratio at 72 h ([4]; tumor/muscle): 6 ± 3
tissue to tissue ratio at 96 h ([4]; tumor/muscle): 3 ± 0.4
